ChEMBL document CHEMBL1121867, “Inhibition of separated forms of cyclic nucleotide phosphodiesterase from pig coronary arteries by 1,3-disubstituted and 1,3,8-trisubstituted xanthines” (J Med Chem, 1981)

What was measured:
Sus scrofa [1] = species on record: Sus scrofa; experiment: Inhibition of pig coronary artery phosphodiesterase peak I cGMP specific and calmodulin sensitive at 100 uM
Sus scrofa [2] = species on record: Sus scrofa; experiment: Inhibition of Peak II phosphodiesterase from pig coronary arteries at 100 uM
[3] = Inhibition of Peak I phosphodiesterase from pig coronary arteries; design: species or system Sus scrofa; settings: read-out: I50
Outline: (§1)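 Separated peak I and peak II phosphodiesterase forms prepared from pig coronary arteries. Hydrolysis of 1 µM cyclic nucleotide substrate was measured at 30 °C for 30 min, with enzyme diluted to give 10-20% hydrolysis without inhibitor. Compounds were added from 30% Me2SO, giving 3% Me2SO final in all tubes, including controls and blanks. I50 was read from concentration-inhibition curves over 10^-7 to 10^-4 M, or to 10^-3 M if soluble.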

[4] = Inhibition of pig coronary artery cAMP-specific phosphodiesterase; design: species or system Sus scrofa; settings: read-out: I50
Outline: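 Separated peak I and peak II phosphodiesterase forms prepared from pig coronary arteries. Compounds were added from 30% Me2SO, giving 3% Me2SO final in all tubes, including controls and blanks. I50 was read from concentration-inhibition curves over 10^-7 to 10^-4 M, or to 10^-3 M if soluble.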

Sus scrofa [5] = species on record: Sus scrofa; experiment: Inhibition of pig coronary artery phosphodiesterase peak I cGMP specific and calmodulin sensitive; settings: concentration not given here; outline: as §1
Sus scrofa [6] = species on record: Sus scrofa; experiment: Inhibition of pig coronary artery phosphodiesterase peak II cyclic AMP specific at 100 uM

Row | inhibition (Sus scrofa [2]) | IC50 [3] | SMILES | also measured
1 | 27% | – | CC(=O)OCCn1c(=O)n(C)c(=O)c2nc[nH]c21 | inhibition (Sus scrofa [1]): 43%
2 | 28% | 8.9 µM | CC(C)Cn1c(=O)n(C)c(=O)c2[nH]c(CCl)nc21 | –
3 | 30% | 9.8 µM | COC(=O)CCc1nc2c(=O)n(C)c(=O)n(CC(C)C)c2[nH]1 | –
4 | 12% | 45 µM | CC(C)Cn1c(=O)n(C)c(=O)c2[nH]c(CCC(=O)O)nc21 | –
5 | – | 25 µM | C=CCn1c(=O)n(C)c(=O)c2nc[nH]c21 | IC50 [4]: 52 µM
6 | – | 9.4 µM | CC(C)Cn1c(=O)n(C)c(=O)c2[nH]c(CO)nc21 | IC50 [4]: 283 µM
7 | – | 86 µM | CC(C)CCn1c(=O)c2[nH]cnc2n(CC(C)C)c1=O | IC50 [4]: 17 µM
8 | 42% | – | C=C(C)Cn1c(=O)n(CCC(C)C)c(=O)c2nc[nH]c21 | inhibition (Sus scrofa [1]): 38%
9 | 33% | 1.6 µM | CC(C)Cn1c(=O)n(C)c(=O)c2[nH]c(N(C)C)nc21 | –
10 | 40% | – | COC(=O)Cn1c(=O)c2nc[nH]c2n(CC(C)C)c1=O | inhibition (Sus scrofa [1]): 26%
11 | 23% | – | Cn1c(=O)c2nc[nH]c2n(CCO)c1=O | inhibition (Sus scrofa [1]): 30%
12 | – | 10 µM | C=C(C)Cn1c(=O)n(C)c(=O)c2nc[nH]c21 | IC50 [4]: 36 µM
13 | 21% | 6.3 µM | CC(C)=CCc1nc2c([nH]1)c(=O)n(C)c(=O)n2CC(C)C | –
14 | – | 5.2 µM | COCc1nc2c([nH]1)c(=O)n(C)c(=O)n2CC(C)C | IC50 [4]: 212 µM
15 | 39% | 1.2 µM | CNc1nc2c(=O)n(C)c(=O)n(CC(C)C)c2[nH]1 | –
16 | 1.9% | – | CC(C)Cn1c(=O)n(CC(=O)O)c(=O)c2[nH]cnc21 | inhibition (Sus scrofa [5]): 2.4%
17 | 29% | 11 µM | CC(C)Cn1c(=O)n(C)c(=O)c2[nH]c(CCCO)nc21 | –
18 | – | – | CC(C)Cn1c(=O)n(C)c(=O)c2[nH]nnc21 | inhibition (Sus scrofa [1]): 35%; inhibition (Sus scrofa [6]): 1%

Row | SMILES | inhibition (Sus scrofa [2]) | IC50 [3] | also measured
19 | Cn1c(=O)c2nc[nH]c2n(C)c1=O [THEOPHYLLINE] | – | 100 µM | –
